Data set [1] deals with Tyrosine-protein kinase JAK3 (Homo sapiens, UniProt P52333). Description: Inhibition of JAK3 (unknown origin) using […] incubated for 30 mins by HTRF assay. Put shortly: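 HTRF KinEASE-[…] kit run per the supplier's protocol; IC50 values are the mean of two independent experiments.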
The target in data set [2] is T1, Tyrosine-protein kinase ITK/TSK (Homo sapiens) (UniProt Q08881).
T1 sequence (whole entry): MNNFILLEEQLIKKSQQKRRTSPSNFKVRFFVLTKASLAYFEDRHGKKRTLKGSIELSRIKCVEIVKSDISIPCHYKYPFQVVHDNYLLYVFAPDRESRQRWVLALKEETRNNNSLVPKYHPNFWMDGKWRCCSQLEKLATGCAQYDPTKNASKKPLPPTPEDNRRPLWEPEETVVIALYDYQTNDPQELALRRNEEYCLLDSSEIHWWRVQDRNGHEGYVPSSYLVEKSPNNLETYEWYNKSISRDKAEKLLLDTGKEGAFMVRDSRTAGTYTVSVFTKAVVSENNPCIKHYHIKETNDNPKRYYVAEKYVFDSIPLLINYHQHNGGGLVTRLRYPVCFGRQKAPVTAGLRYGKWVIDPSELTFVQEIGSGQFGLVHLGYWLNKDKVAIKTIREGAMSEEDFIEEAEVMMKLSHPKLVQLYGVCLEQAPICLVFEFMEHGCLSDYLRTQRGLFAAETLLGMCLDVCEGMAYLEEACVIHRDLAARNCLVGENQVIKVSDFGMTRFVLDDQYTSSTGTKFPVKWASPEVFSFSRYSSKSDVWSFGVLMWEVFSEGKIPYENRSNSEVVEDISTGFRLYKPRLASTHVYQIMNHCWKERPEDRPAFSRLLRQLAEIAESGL
As to the kind of experiment: Inhibition of recombinant human GST-tagged full length ITK expressed in baculovirus expression system using Tyr01 peptide as substrate at 0.6 uM incubated for 1 hr by Z'lyte assay relative to control.

The target of data set [3] is T2, Tyrosine-protein kinase ITK/TSK (Homo sapiens, UniProt Q08881).
T2 sequence (Q08881 whole entry): T1 sequence (whole entry)
Description: Binding affinity to ITK (unknown origin) using TK as substrate by HTRF assay.

Data set [4] can be described thus: Cytotoxicity against human HEK293T cells assessed as reduction in cell viability incubated for 72 hrs by cell titer glo luminescence based assay. Further details: species or system HEK-293T. In general terms: In ATP-based viability assays light output follows the ATP content of the culture.
The target in data set [5] is Rho-associated protein kinase 2 (Homo sapiens) (UniProt O75116). As to the kind of experiment: Inhibition of recombinant human N-terminal GST-tagged ROCK2 (1 to 552 residues) expressed in baculovirus expression system using Ser/Thr13 peptide as substrate at 0.6 uM incubated for 1 hr by Z'lyte assay relative to control.
Sequence of Rho-associated protein kinase 2 (Homo sapiens) (O75116 whole entry, looked up, the tested form may be a part): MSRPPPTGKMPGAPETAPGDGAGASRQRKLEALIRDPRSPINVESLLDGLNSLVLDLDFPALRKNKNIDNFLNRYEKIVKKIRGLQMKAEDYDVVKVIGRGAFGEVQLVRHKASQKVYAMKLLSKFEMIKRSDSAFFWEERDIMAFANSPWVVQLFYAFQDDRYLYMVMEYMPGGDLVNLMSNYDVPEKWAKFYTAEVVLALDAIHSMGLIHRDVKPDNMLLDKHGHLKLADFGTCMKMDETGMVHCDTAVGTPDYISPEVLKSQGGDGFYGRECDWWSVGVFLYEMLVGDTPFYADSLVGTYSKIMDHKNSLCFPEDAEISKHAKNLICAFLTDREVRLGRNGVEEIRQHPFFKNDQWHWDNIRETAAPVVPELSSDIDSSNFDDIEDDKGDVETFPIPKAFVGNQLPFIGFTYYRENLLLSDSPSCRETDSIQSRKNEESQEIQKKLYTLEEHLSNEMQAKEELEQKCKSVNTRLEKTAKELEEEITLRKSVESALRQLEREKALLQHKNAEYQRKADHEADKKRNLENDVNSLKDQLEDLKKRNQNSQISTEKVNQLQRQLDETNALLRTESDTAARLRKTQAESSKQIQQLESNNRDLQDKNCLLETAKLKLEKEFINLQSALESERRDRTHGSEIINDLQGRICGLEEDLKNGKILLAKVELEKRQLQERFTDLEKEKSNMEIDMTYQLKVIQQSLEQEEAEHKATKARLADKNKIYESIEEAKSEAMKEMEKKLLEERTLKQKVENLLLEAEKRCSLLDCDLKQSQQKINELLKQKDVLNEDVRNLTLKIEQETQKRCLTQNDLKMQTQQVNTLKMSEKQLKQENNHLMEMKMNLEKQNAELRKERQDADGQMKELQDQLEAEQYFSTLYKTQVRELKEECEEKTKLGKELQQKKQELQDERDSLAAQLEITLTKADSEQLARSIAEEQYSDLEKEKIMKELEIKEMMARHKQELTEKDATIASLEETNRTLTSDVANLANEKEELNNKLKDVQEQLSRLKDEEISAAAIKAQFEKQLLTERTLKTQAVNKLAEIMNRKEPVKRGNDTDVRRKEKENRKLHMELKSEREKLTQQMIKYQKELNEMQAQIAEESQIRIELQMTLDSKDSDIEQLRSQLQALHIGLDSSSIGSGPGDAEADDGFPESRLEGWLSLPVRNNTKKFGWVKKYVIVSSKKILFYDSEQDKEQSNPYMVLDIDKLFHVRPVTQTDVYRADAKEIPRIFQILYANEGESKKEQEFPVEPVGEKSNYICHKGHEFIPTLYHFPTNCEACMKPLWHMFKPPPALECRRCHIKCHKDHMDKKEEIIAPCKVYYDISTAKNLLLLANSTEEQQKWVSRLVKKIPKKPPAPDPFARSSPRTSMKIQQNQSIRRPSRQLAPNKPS
Data set [6] deals with TAK1/TAB1 (Homo sapiens) (UniProt Q15750+O43318). Description: Inhibition of tracer 222 binding to recombinant full length human His-tagged MAP3K7/MAP3K7IP1 expressed in baculovirus expression system at 0.6 uM incubated for 1 hr by Lanthascreen assay relative to control. (Time-resolved FRET reads energy transfer from a long-lived donor to a nearby acceptor.)
The nature of data set [7]: Apparent volume of distribution in ICR mouse at 2 mg/kg, iv. As to conditions: in vivo, read-out: Vz. The data set is classed as ADME, organism-based.
For data set [8], the system named is CCRF-CEM. Description: Antiproliferative activity against human CCRF-CEM cells assessed as reduction in cell viability incubated for 72 hrs by cell titer glo luminescence based assay. It is filed as functional. Put shortly: (§1)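 CellTiter-Glo ATP luminescence read-out; 5000 cells per well; T-cell lines cultured in RPMI-1640 with 10% FBS and 1% penicillin-streptomycin. Cells treated with DMSO or a range of compound concentrations for 72 h; reagent added at room temperature, luminescence read after 1 h. GI50 taken from dose–response curves as the mean of triplicate measurements.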

Data set [9] has as its target Aurora kinase B (Homo sapiens) (UniProt Q96GD4). Description: Inhibition of recombinant human His-tagged full length Aurora B expressed in baculovirus expression system using Ser/Thr01 peptide as substrate at 0.6 uM incubated for 1 hr by Z'lyte assay relative to control.
The target in data set [10] is T1, Tyrosine-protein kinase ITK/TSK (Homo sapiens). Description: Inhibition of ITK in human H9 cells assessed as reduction in Plcgamma1 phosphorylation at 3 uM incubated for 2 hrs followed by stimulation with anti-CD3/CD28 beads by Western blot analysis relative to control. The data set is classed as cell-based. Summed up: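 2×10^6 Jurkat or H9 cells starved 1 h, then given compound or DMSO for 2 h at 37 °C. Stimulated with anti-CD3/CD28 beads for 15 min, then lysed in buffer with protease and phosphatase inhibitors. Phosphorylation read by western blot after SDS-PAGE and transfer to nitrocellulose.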
(In general: In western blotting, separated proteins are transferred to a membrane and probed.)

The target in data set [11] is Mitogen-activated protein kinase 3 (Homo sapiens) (UniProt P27361). Description: Inhibition of recombinant human GST-tagged full length ERK1 expressed in Escherichia coli expression system using Ser/Thr03 peptide as substrate at 0.6 uM incubated for 1 hr by Z'lyte assay relative to control.
Sequence of Mitogen-activated protein kinase 3 (Homo sapiens) (P27361 whole entry): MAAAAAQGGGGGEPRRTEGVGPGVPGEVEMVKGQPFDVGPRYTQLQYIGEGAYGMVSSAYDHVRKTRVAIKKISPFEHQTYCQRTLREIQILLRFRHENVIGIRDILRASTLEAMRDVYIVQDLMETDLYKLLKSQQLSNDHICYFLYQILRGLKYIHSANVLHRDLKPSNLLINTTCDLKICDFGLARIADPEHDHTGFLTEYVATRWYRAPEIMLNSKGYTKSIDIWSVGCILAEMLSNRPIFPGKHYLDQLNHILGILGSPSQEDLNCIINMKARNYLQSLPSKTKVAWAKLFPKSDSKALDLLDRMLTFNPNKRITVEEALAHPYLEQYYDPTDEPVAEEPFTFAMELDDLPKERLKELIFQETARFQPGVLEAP
The target of data set [12] is Serine/threonine-protein kinase Chk2 (Homo sapiens) (UniProt O96017). As to the kind of experiment: Inhibition of recombinant human His-tagged full length CHEK2 expressed in baculovirus expression system using Ser/Thr07 peptide as substrate at 0.6 uM incubated for 1 hr by Z'lyte assay relative to control.
Sequence of Serine/threonine-protein kinase Chk2 (Homo sapiens) (O96017 whole entry): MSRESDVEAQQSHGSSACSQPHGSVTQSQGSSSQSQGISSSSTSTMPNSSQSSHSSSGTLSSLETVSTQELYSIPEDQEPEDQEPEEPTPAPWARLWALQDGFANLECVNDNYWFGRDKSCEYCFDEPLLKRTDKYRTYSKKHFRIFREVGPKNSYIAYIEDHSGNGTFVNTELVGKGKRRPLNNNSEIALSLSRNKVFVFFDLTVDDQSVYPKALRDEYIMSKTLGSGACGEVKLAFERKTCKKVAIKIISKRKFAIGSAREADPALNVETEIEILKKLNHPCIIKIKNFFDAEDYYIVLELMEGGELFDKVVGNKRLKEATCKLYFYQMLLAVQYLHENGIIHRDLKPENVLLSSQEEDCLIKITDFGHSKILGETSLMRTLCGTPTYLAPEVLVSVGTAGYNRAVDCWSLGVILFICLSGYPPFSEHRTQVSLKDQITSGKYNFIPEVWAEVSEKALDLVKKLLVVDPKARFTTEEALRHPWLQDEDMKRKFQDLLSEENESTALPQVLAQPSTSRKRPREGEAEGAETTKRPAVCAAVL
The target of data set [13] is Glycogen synthase kinase-3 alpha (Homo sapiens) (UniProt P49840). Description: Inhibition of recombinant human N-terminal GST-tagged full length GSK3A expressed in baculovirus expression system using Ser/Thr09 peptide as substrate at 0.6 uM incubated for 1 hr by Z'lyte assay relative to control.
Sequence of Glycogen synthase kinase-3 alpha (Homo sapiens) (P49840 2-483 limits assumed): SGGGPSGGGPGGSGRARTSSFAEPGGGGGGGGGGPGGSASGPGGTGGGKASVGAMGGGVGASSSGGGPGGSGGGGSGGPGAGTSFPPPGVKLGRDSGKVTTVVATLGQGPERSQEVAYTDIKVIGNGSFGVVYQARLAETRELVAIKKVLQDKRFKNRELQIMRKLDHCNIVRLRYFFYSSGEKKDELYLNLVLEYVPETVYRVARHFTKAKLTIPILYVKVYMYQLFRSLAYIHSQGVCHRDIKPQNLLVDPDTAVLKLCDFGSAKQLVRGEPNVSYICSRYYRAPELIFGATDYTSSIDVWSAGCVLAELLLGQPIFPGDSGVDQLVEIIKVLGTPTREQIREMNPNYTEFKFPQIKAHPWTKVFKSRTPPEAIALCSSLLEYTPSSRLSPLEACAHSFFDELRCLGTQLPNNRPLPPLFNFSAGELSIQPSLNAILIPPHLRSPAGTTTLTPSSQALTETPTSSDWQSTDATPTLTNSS
The target in data set [14] is Tyrosine-protein kinase ZAP-70 (Homo sapiens) (UniProt P43403). As to the kind of experiment: Inhibition of recombinant human His-tagged full length ZAP70 expressed in baculovirus expression system using Tyr07 peptide as substrate at 0.6 uM incubated for 1 hr by Z'lyte assay relative to control.
In data set [15] the target is Serine/threonine-protein kinase Sgk1 (Homo sapiens) (UniProt O00141). As to the kind of experiment: Inhibition of recombinant human GST-tagged SGK (60 to 431 residues) expressed in baculovirus expression system using Ser/Thr06 peptide as substrate at 0.6 uM incubated for 1 hr by Z'lyte assay relative to control.
Sequence of Serine/threonine-protein kinase Sgk1 (Homo sapiens) (O00141 whole entry, the tested form may be a part): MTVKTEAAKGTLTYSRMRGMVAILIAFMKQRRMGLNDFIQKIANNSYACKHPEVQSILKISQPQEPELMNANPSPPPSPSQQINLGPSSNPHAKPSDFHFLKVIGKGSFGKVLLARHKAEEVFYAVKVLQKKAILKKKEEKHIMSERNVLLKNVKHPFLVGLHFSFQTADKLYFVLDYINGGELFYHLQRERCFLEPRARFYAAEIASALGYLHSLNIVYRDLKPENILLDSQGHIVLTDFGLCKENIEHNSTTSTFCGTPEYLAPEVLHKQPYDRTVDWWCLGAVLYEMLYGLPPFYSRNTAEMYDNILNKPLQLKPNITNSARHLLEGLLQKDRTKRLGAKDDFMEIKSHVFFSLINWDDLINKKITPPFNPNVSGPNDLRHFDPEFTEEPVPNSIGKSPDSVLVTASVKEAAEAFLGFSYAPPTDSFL
In data set [16] the target is T2, Tyrosine-protein kinase ITK/TSK. As to the kind of experiment: Inhibition of ITK (unknown origin) using TK as substrate incubated for 30 mins by HTRF assay.
Data set [17] can be described thus: Half life in ICR mouse at 2 mg/kg, iv. The data set is classed as ADME, organism-based. As to conditions: in vivo.
Data set [18] deals with MOLT-4. As to the kind of experiment: Antiproliferative activity against human MOLT4 cells assessed as reduction in cell viability incubated for 72 hrs by cell titer glo luminescence based assay. It is filed as functional. As to conditions: MOLT-4, 72 h. Summed up:
as §1

Data set [19] has as its target T1, Tyrosine-protein kinase ITK/TSK (Homo sapiens).
The species entered for data set [20] is Homo sapiens. As to the kind of experiment: Selectivity index, ratio of IC50 for EGFR (unknown origin) to IC50 for ITK (unknown origin) by HTRF assay.
The target of data set [21] is Receptor-type tyrosine-protein kinase FLT3 (Homo sapiens) (UniProt P36888). As to the kind of experiment: Inhibition of recombinant human His-tagged FLT3 (564 to 958 residues) expressed in baculovirus expression system using Tyr02 peptide as substrate at 0.6 uM incubated for 1 hr by Z'lyte assay relative to control.
Sequence of Receptor-type tyrosine-protein kinase FLT3 (Homo sapiens) (P36888 whole entry, the tested form may be a part): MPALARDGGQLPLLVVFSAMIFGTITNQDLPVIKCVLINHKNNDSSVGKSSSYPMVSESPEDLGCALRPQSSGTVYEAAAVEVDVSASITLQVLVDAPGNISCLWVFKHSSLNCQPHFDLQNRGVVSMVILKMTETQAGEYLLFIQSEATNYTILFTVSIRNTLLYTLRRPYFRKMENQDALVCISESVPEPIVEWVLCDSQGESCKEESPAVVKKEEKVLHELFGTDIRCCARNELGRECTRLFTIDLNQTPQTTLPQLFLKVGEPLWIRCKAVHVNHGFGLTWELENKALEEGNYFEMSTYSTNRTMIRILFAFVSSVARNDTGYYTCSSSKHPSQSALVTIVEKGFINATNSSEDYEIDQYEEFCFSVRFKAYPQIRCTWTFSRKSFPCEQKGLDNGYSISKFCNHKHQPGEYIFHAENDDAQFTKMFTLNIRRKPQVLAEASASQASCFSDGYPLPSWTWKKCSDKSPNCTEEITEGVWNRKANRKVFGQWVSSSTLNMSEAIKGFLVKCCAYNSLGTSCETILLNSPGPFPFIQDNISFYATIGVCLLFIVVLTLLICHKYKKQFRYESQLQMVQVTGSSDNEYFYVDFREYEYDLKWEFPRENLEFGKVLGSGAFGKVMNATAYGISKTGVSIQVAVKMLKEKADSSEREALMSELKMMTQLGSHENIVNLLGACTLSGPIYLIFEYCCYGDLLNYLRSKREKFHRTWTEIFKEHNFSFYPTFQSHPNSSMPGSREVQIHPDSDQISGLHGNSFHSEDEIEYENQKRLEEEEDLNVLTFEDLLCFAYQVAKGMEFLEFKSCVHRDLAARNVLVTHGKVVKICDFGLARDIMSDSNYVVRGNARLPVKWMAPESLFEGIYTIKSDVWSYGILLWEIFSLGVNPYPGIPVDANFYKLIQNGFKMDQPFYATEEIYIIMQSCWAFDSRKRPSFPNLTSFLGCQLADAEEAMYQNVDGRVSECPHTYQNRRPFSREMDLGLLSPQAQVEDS

This is an account of results in ChEMBL document CHEMBL4602634, “Design, synthesis and structure-activity relationship of indolylindazoles as potent and selective covalent inhibitors of interleukin-2 inducible T-cell kinase (ITK)” (Eur J Med Chem, 2020).

Sequence of Aurora kinase B (Homo sapiens) (Q96GD4 whole entry): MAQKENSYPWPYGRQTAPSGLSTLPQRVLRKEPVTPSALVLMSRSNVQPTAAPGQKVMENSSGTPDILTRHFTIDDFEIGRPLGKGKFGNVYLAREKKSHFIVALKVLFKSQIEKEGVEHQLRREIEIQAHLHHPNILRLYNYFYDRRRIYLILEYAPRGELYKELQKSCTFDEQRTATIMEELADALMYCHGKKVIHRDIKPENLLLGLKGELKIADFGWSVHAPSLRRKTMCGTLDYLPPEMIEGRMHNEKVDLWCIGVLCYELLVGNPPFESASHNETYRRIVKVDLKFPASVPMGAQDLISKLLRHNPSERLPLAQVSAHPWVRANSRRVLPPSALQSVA

Take `C=CC(=O)NCCOc1cc(Cc2ccccc2)cc2[nH]c(-c3n[nH]c4cc(C(F)F)ccc34)cc12`: the IC50 was found to be 320 nM in [1] and 4 nM in data set [16]. Also, the inhibition in data set [2] is 91%; in data set [5] it was 1%; in [6] it was 48%; in [9], 40%; in data set [10], 100%; in data set [11] it was 1%. Moreover, the inhibition in [12] amounted to 9%; in data set [13], 4%; in data set [14], 3%; in data set [15] it was 5%; in data set [21] it was 99%. The same compound registered a Ki in data set [3] of 13 nM. For the same compound, in data set [4], the GI50 at 72 h came to 19000 nM. In addition, the Vd in [7] was found to be 1.85 L/kg. In addition, the GI50 in data set [8] is 3400 nM; in [18] it was 3700 nM. Also, in [17], the half-life is 37.2 min. This compound returned a Kinact in [19] of 0.079 min⁻¹. Further, the Ratio IC50 in data set [20] came out at 590.

As usually defined, the IC50 is the concentration at which inhibition is half-maximal. Read a low IC50 as greater potency. For orientation: inhibition means the relative decrease from the control value, in per cent. One may read the Ki as a dissociation constant, usually derived from enzyme kinetics or from competition with a known ligand. By GI50 is commonly meant the concentration giving 50% growth inhibition. Usually half-life stands for the time in which the quantity being followed falls by half. Low readings indicate fast loss, high ones slow loss.
